Sampled rows, rich in hits. Any-hit rate of the full collection: about 3%.
T cruzi repl – inhibitors of intracellular T. cruzi growth, primary screen, luminescence, NIH3T3 host cells. T. cruzi beta-gal in NIH3T3, 90 h. AID 1885, 2009. 300,000 tested, 1.4% active. inhibition, % (concentration not given with the values);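 active = mean inhibition across valid replicates above about 55%, limit read from the data; inconclusive = mean below that limit but half or more replicates reach it; inactive = mean below it, under half of replicates reach it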;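 note: signal also drops with host cell toxicity which is not excluded here; 0% = plate median of DMSO wells and 100% = zero luminescence signal; higher percent means less beta-gal luminescence so fewer parasites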
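System – NIH/3T3 host cells with β-galactosidase reporter T. cruzi · Doses – single 50 nL compound addition per well in DMSO · Reagent – 5000 T. cruzi trypomastigotes/well · Medium – Low-serum DMEM with 2% FBS · Timing – ≥90 h infection period, 3 h prior cell attachment · Evaluation – parasite load inhibition, % · Technique – GalScreen luminescence, 60 min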
CaV13 FRET inh – Primary screen for inhibitors of IQ motif and Ca2+-dependent inactivation inhibitor domain binding in CACNA1D, Förster resonance energy transfer in living cells, …. HEK cells, CFP/YFP FRET ICDI-IQ, plate reader, 10 min; percent FRET-ratio fall versus neutral wells. inhibition, % at 12.3 µM. 340,000 tested, 0.098% active;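 active = mean replicate inhibition of at least 30% and at least 1% of replicates passing that level; inconclusive = only one of the two criteria is met; inactive = neither criterion is met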;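 note: 0% = median of the neutral control wells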
N-glyco inh – increase of ERlucT glycosylation luciferase signal, primary screen, N-linked glycosylation inhibitor project, D54 ERlucT cells, luminescence, set 2; reporter increase, % at 12.5 µM; 360,000 tested, 0.23% active; AID 588692, 2011; D54 ERlucT glycosylation luciferase reporter, 24 h; percent of 100 nM tunicamycin response;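 active = mean luciferase reporter signal, scaled so untreated is 0 and the glycosylation-blocking control 100, at or above a set limit in every replicate; inconclusive = mean reaches the limit but not every replicate does; inactive = mean below the limit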;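 note: luciferase carries N-glycosylation sites so blocking glycosylation raises the light; 0% = median of neutral control wells and 100% = median of 100 nM tunicamycin wells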
PfHsp90 set2 – growth inhibition of PfHsp90-expressing yeast, primary screen, antimalarial PfHsp90 inhibitor project, S. cerevisiae, BacTiter-Glo luminescence, single point, set 2. BacTiter-Glo ATP, 48 h; yeast lacking PDR1 and PDR3 efflux regulators. inhibition, % at 9.4 µM. 310,000 tested, 0.32% active;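 active = every replicate shows inhibition above about 80%, whatever the replicate mean, limit read from the data; inconclusive = mean inhibition reaches the set limit but some replicate falls short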;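 note: 0% = DMSO neutral controls and 100% = 20 µM radicicol positive controls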
HSF-1 act – HSF-1 activators, primary screen, NIH3T3-HGL cells, MG132 stress, luminescence, single point; NIH3T3-HGL HSF-1 luciferase reporter, 8 h; 100% = twice DMSO control signal; activation, % at 9 µM; 300,000 tested, 1.7% active; AID 504408, 2011;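 active = mean replicate activation of at least 50% with a set share of replicates each reaching 50%; inconclusive = only one of those two conditions met; inactive = mean below 50% and too few replicates reaching it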;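 note: 0% = median of the neutral control wells and 100% = twice that signal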
PvdQ inh – P. aeruginosa PvdQ acylase inhibitors, primary screen, biochemical, fluorescence, plate reader and imaging, single point. PvdQ acylase [Pseudomonas aeruginosa LESB58]. purified PvdQ acylase. inhibition, % at 10 µM. 340,000 tested, 0.063% active. AID 488965, 2010; in the data active = inhibition above about 30%, passing the limit was not always enough; inconclusive = no clear call, values can overlap the other calls;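 note: 0% = vehicle neutral wells and 100% = reference inhibitor wells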
* = called active by the depositor; u = inconclusive; x = not tested or not shown; + = active, no number.

SMILES	T cruzi repl	CaV13 FRET inh	N-glyco inh	PfHsp90 set2	HSF-1 act	PvdQ inh
Cc1cccc(Nc2nc(-c3ccc(F)c(C)c3)cs2)n1	29	-2	-5	-22	67*	15
O=c1ccnc(SCn2nnc3ccccc3c2=O)[nH]1	-15	x	1	18	-10	-7
Cc1ccc(C(O)c2ncc(-c3ccccc3Cl)[nH]2)c(C)c1 (centres undefined)	x	-7	-2	x	x	x
C1CCC(OCCN2CCN(CCOC3CCCCC3)CC2)CC1	55*	-9	0	-6	10	2
CCCc1cc(=O)oc2cc(OCc3ccc(C(=O)O)o3)ccc12	-7	-4	0	9	8	1
Cc1ccc(NC(=O)c2sc(Cl)nc2-c2ccccc2)cc1C	16	-6	-2	-20	61*	-15
O=C(c1ccc(SCc2cccc(Br)c2)c([N+](=O)[O-])c1)N1CCN(c2ccccn2)CC1	58*	-5	-1	x	-5	-10
O=[N+]([O-])c1ccc(/C=N/Nc2ncccc2[N+](=O)[O-])s1	-27	-8	-1	2	40	-24
O=C1c2ccccc2NC(c2ccc(-c3ccc(C(F)(F)F)cc3)o2)N1O (centres undefined)	x	-5	-6	101*	x	-9
COc1ccc2c(c1)-c1c(ssc1=S)C(C)(C)N2S(=O)(=O)c1ccc(C)cc1	40	-4	-1	18	-14	2
CCOc1ccc(CNc2ccc3c(c2)ncn3C)cc1	-4	-4	5	8	38	-6
Cc1ccc(C(=O)Nc2nc(-c3ccccc3)c(-c3ccccc3)o2)cc1	59*	-5	-1	-37	1	-9
CC[C@H](C)[C@H]1CNC(=O)C(=O)N1CC1CCN(CC(C)C)CC1	x	-4	x	x	x	x
CCOC(=O)C(C)(C)N(Cc1ccc(Cl)cc1)S(=O)(=O)c1ccc(Cl)c([N+](=O)[O-])c1	4	x	x	x	66*	x
CCCCCCCCN1C(=O)[C@@H](CC(=O)N2CCSCC2)C[C@@]2(C(=O)OC)C1=C[C@H](C(C)(C)C)O[C@@H]2C	x	-9	x	x	x	x
COc1cccc(N=Cc2c(O)c3ccccc3oc2=O)c1	-19	-2	1	-1	3	-8
Cc1cc(=O)n2c3c(c4c(cc13)c(CN(C)C)cc(=O)n4C)OC2	x	-6	31*	-22	x	-16
O=C(Nc1ccc(OCC(F)(F)C(F)F)c(C(F)(F)F)c1)c1ccccc1O	6	-5	-18	-5	66*	-1
CC(C)C[C@@H](CN)NC(=O)c1nc[nH]c1C(=O)N[C@@H](C)C(=O)CNC[C@H](C)NC(=O)c1nc[nH]c1C(=O)N[C@@H](C)C(=O)O	x	-8	2	-5	x	-15
CCCCOc1ccc(CSC2=NCCN2)cc1[N+](=O)[O-]	66*	-5	2	9	9	-4
CCOC(=O)c1c(-c2ccc(C)o2)csc1NC(=O)COC(=O)c1cccs1	21	-5	4	-22	8	-4
O=C(Nc1nc(-c2ccccn2)cs1)c1cccc(-n2cnnn2)c1	63*	9	-11	-10	3	14
CC(C)C[C@H]1CNC(=O)C(=O)N1CC1CCN(CC2CCC(C(C)(C)C)CC2)CC1 (some centres undefined)	x	-4	0	16	x	-1
Cn1c(SCc2cccc(C(F)(F)F)c2)nnc1-c1ccco1	4	-4	8	x	59*	-9
Cc1cc(C)c(C#N)c(SCc2nc3ccccc3[nH]2)n1	-20	x	0	12	60*	-7
SMILES	T cruzi repl	CaV13 FRET inh	N-glyco inh	PfHsp90 set2	HSF-1 act	PvdQ inh
COC(=O)[C@]12CCCCC=C1N(Cc1ccc3c(c1)OCO3)C(=O)[C@H](CC(=O)NCc1ccc(OC)c(OC)c1)C2	x	-3	x	x	x	x
OC(COc1ccc(CNCCc2ccc(C(F)(F)F)cc2)cc1)CN1CCCCC1 (centres undefined)	59*	-6	-5	29	10	-10
CCn1c(C)cs/c1=N\S(=O)(=O)c1ccccc1	-7	-10	1	3	-5	-17
CCc1cccc(NC(=O)CC2Oc3ccccc3NC2=O)c1 (centres undefined)	-19	-6	-1	-31	-4	-7
C#CC[N+](C)(C)CCCCCCCC	-12	-6	18	-15	-16	-4
COC(=O)N(C)C[C@H]1OCc2cn(nn2)CCCC(=O)N([C@H](C)CO)C[C@@H]1C	x	-4	x	x	x	x
COc1cc(C2C(C#N)=C(N)OC3=C2C(=O)CC(C)(C)C3)c([N+](=O)[O-])cc1OC (centres undefined)	2	-4	1	x	-29	-15
CCn1c(CSc2nc3ccccc3s2)nnc1SCC(=O)c1ccc(O)cc1O	8	-8	-4	2	20	-10
Clc1ccc(-c2cn(-c3ccc(Cl)cc3)c3[n+]2CCCCC3)cc1	31	-5	2	15	-1	-8
CC(C)(C)NC(=O)C(c1ccc(C#N)cc1)n1c(=O)c(-c2ccco2)nc2ccccc21 (centres undefined)	x	-6	x	x	x	x
CN(C)c1ccc(/C=C/c2cc[n+](C)cc2)cc1	85*	-10	-1	4	5	-7
CC(C)(C)OC(=O)N/N=C\C=C\c1ccc2c(c1)OCO2	-14	10	-5	18	56*	-9
COc1ccc(/C=C/C(=O)c2ccc3c(c2)OCO3)cc1OC	x	-6	0	-3	x	-11
CC1(Oc2cccc(C#N)c2)CCN(Cc2ccccc2OC(F)F)C1 (centres undefined)	x	-5	-1	x	x	x
COc1ccc(/C=C/C(=O)Nc2cc(C)nn2-c2nc3ccccc3[nH]2)cc1	55*	-5	0	-15	190*	7
C=C1SC(=Nc2ccccc2Cl)N(C(=O)c2sc3ccccc3c2Cl)C1(C)C	-1	-8	-3	-3	57*	-2
Cc1cc(OCC(=O)OCC(=O)Nc2cc(S(=O)(=O)N3CCOCC3)ccc2Cl)ccc1Cl	x	-7	-2	-16	x	-14
COC(=O)[C@]12C[C@H](CC(=O)N3CCCC3)C(=O)N(Cc3ccc4c(c3)OCO4)C1=C[C@H](C(C)(C)C)O[C@@H]2C	x	-9	x	x	x	x
COc1ccc(N=Cc2cc(Cc3ccccc3Cl)cc([N+](=O)[O-])c2O)cc1OC	26	x	3	111*	-1	5
NC(=O)c1c(NC(=O)c2ccccc2F)sc2c1CCCC2	5	-3	-4	-27	75*	-12
Cc1cccc2sc(NNC(=O)c3ccc(S(=O)(=O)N4CCc5ccccc5C4)cc3)nc12	60*	-6	-11	-41	-23	0
O=[N+]([O-])c1cc(/C=N/Nc2nc3ccccc3[nH]2)c(O)cc1O	29	-2	x	x	305*	x

Screening data (PubChem)
